Drawing on ChEMBL document CHEMBL1629590, “Variety of antiprion compounds discovered through an in silico screen based on cellular-form prion protein structure: Correlation between antiprion activity and binding affinity” (Antimicrob Agents Chemother, 2009), this text covers Activity, Kd and solubility for 27 molecules.

Where only a bound is given, the exact number is not on record here.

Series [1] deals with Major prion protein (Mus musculus) (UniProt P04925). Kind of series: Antiprion activity against mouse recombinant PrP expressed in Fukuoka-1 stain infected mouse GT1-7 cells assessed as remaining PrP-res level at 10 uM after 72 hrs by Western blotting relative to control. It counts as cell-based. Summed up:
(§1)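 GT+FK cells (GT1-7 neuronal line persistently infected with Fukuoka-1 agent) in DMEM/10% FBS, 37°C, 5% CO2; 1.5 × 10⁵ cells/well, dosed 15 h after plating with compound from fresh 10 mM DMSO stock (vehicle 0.1%) for 72 h. Lysates in Triton X-100/deoxycholate buffer adjusted to 2 mg/ml protein; PrP^Sc by Western blot with M-20 antibody, densitometry versus solvent control; effective if <70% of control; ≥2 independent experiments.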
A general note: In western blotting, separated proteins are transferred to a membrane and probed.

The target of series [2] is Major prion protein (Mus musculus, UniProt P04925). Nature of the series: Binding affinity to mouse recombinant PrP (121-231) after 10 mins by surface plasmon resonance assay. Summed up: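 Recombinant mouse PrP(121-231) immobilized on CM5 chip; compounds at various concentrations injected in HEPES-buffered saline (pH 7.4) with 0.1% P20 and 5% DMSO, 1 min at 30 μl/min, then buffer alone for 10 min. Blank-chip corrected; Kd fitted from concentration dependence of sensorgram response.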
(In general: SPR reads the build-up and loss of mass on a sensor chip optically.)

For series [3], the target named is Major prion protein (Mus musculus) (UniProt P04925). Kind of series: Antiprion activity against mouse recombinant PrP expressed in Fukuoka-1 stain infected mouse GT1-7 cells at 10 uM after 72 hrs by Western blotting. It counts as cell-based. The essentials: as §1
The nature of series [4]: Solubility of the compound. In kind it is physicochemical.

Sequence of Major prion protein (Mus musculus) (P04925 whole entry): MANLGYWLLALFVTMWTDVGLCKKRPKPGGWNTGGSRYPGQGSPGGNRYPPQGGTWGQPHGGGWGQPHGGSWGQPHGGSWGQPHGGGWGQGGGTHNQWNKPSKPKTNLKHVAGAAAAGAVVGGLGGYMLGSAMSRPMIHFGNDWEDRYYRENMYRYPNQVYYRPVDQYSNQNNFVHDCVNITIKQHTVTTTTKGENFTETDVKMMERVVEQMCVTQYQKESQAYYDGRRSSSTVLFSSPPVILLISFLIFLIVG
Sequence of Major prion protein (P04925 whole entry): as above

Turning to `Cc1ccc(NC(=O)CN2C(=O)NC3(CCc4ccccc43)C2=O)cc1` (stereo not drawn), the Activity in series [1] is 150%.
With `O=C(COC(=O)c1c2c(nc3ccccc13)CCC2)NC1CCCC1`, the Activity in series [1] amounted to 62.9%.
`N#Cc1c(NC(=O)c2cc3c(s2)CCCC3)sc2c1CCCC2`: in series [1], the Activity was 66.9%.
As usually defined, the Kd is the concentration at which binding is half-saturated. `C=CCNC(=O)NC(=O)CSc1nc2ccccc2n1CC(C)C`: the Kd entry in series [2] is listed as “Not Active”.
In the case of `CCC(C)C(NC(=O)c1ccccc1)C(=O)N1CCc2ccccc21` (stereo not drawn), the Activity in series [1] was 36.8%; in series [3], below 70%. For the same molecule, the Kd in series [2] (read-out: Kd) is 51.2 µM.
`O=C(CSc1nc2ccccc2[nH]1)NC1CCCc2ccccc21` (stereo not drawn): the Activity in series [1] was 64.9%.
As to `CC1CCCCN1CC(=O)Nc1sc2c(c1C#N)CCCCC2` (stereo not drawn), the Activity in series [1] is 58.8%. In addition, the Kd in series [2] (read-out: Kd) is 21.9 µM.
In the case of `O=C(CCc1nc2ccccc2c(=O)[nH]1)NC1CCCc2ccccc21` (stereo not drawn), the Activity in series [1] is 65%.
With `Cc1cccc(NC(=O)N2CCCC2C(=O)NC2CCCC2)c1` (stereo not drawn), the Activity in series [1] amounted to 63.2%.
Still for that read-out and setting: the result for `CC1Cc2ccccc2N1C(=O)COc1ncnc2sccc12` (stereo not drawn) reads 67.4%; that for `Cc1ccc2c(c1)c1c(n2CC(O)CN2CCCCC2)C(=O)CCC1` (stereo not drawn), 51.3%; that for `Cc1cccc2cc(C#N)c(N3CCCN(C(=O)C4CCC4)CC3)nc12`, 50.6%.
Turning to `O=C(CN1C(=O)NC2(CCCc3ccccc32)C1=O)N1CCCCC1` (stereo not drawn), the Activity in series [1] was 67.1%.
With `O=C(CSc1ncnc2sc3c(c12)CCC3)NCC1CCCO1` (stereo not drawn), in series [2], the Kd entry was “Not Active”.
Take `O=C(CN1C(=O)COc2ccccc21)N1CCCc2ccccc21`: the Activity in series [1] was 57.5%.
Consider `O=C(Cc1c[nH]c2ccccc12)NC1CCc2ccccc2C1` (stereo not drawn), for which the Activity in series [1] was 55.3%. In addition, the Kd in series [2] (read-out: Kd) was found to be 48.6 µM.
For `Cc1cccc2cc3c(N)c(C(=O)NC4CCCC4)sc3nc12`, the Activity in series [1] was 41.9%; in series [3], below 70%. Moreover, in series [2] (read-out: Kd), the Kd worked out at 86.1 µM.
With `O=C(NCc1ccccn1)C1CC2c3ccccc3C1c1ccccc12` (stereo not drawn), the Activity in series [1] was found to be 54.7%. Moreover, the solubility entry in series [4] is recorded as “Insoluble”.
Regarding `CCCc1nc2ccccc2n1CC(=O)N1CCCc2ccccc21`, the Activity in series [1] was determined as 67.2%.
For `Cc1cc2cc3c(cc2nc1SCCN1CCCCC1)OCCO3`, the Activity in series [1] is 47.4%; in series [3], below 70%. Further, the Kd in series [2] (read-out: Kd) is 50.8 µM.
On to `CCCCNc1nc2ccccc2n1CC(=O)N1CCc2ccccc21`, for which the values for the Activity in series [1] and in series [3] were 37.3% and below 70%, respectively. Besides, in series [2] (read-out: Kd), the Kd is 20 µM.
As to `O=C(COc1ncnc2ccccc12)NC1CCCc2ccccc21` (stereo not drawn), the Activity in series [1] stood at 53%.
Turning to `O=C1c2cccc3cccc(c23)N1CC(=O)N1CC2CCC1C2` (stereo not drawn), in series [1], the Activity is 65%.
Turning to `CC(=O)N(Cc1ccccc1)Cc1cc2cccc(C)c2n2nnnc12`, in series [2], the Kd result is given as “Not Active”.
`CC1CCCCC1NC(=O)COc1ncnc2sc3c(c12)CCC3` (stereo not drawn): the Activity in series [1] amounted to 68.8%.
Turning to `O=C(Cc1coc2cc3c(cc12)CCC3)N1CCc2ccccc21`, the Activity in series [1] was found to be 63.7%.
Consider `CN1/C(=C/C(=O)Nc2cccs2)c2ccccc2CC1(C)C`, for which, in series [1], the Activity was 57.4%.
